We go through 48 sequences from the EternaBench riboswitch data.

The data set has as its system MS2 coat protein. The data set can be described thus: apparent Kd, MS2 coat protein; higher = weaker binding; RNA-MaP array; FMN 200 µM where present. An outline of the steps:
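The apparent Kd comes from binding curves fitted cluster by cluster, filtered, and summarised as a median. Those curves followed SNAP-549-labelled MS2 coat protein from 0.7 or 1.5 nM, doubling to 3 µM, on Illumina sequencing-chip clusters where stalled E. coli RNA polymerase had transcribed the designs, without and then with constant ligand. The buffer was 100 mM Tris-HCl pH 7.5, 80 mM KCl, 4 mM MgCl2, BSA, DTT, yeast tRNA and Tween-20, and green signal was normalised to red-channel RNA signal and control-cluster median Fmax.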

Where [1] appears, read: designed as: OFF switch for flavin mononucleotide, no ligand.
[2] abbreviates: ligand present: flavin mononucleotide, designed as: OFF switch for flavin mononucleotide.
Where [3] appears, read: designed as: ON switch for flavin mononucleotide, no ligand.
The mark [4] stands for this setting: ligand present: flavin mononucleotide, designed as: ON switch for flavin mononucleotide.

Take “CAGUACUGAGGAUAUACAUGAGGAUCACCCAUGUGUUCCAGCUAGGAUACUAGCAAAAGUAGAAGGCAGUACUG”: the “apparent Kd” value under setting [1] came out at 24.6 nM and the “apparent Kd” value under setting [2] worked out at 443 nM.

Regarding “GUCAGCUCGUGAGGAUAUACAACACUGCUUCGGCAGUGUAUUCAGAUCACAUGAGGAUCACCCAUGUAGAAGGCACGAGCUGAU”, the “apparent Kd” value under setting [1] worked out at 12.8 nM and the “apparent Kd” value under setting [2] amounted to 206 nM.

On to “UUUUAACAUGAGGAUCACCCAUGUGAGGAUAUCGAAAUUUAUAUUUAUAUUUAUAUAUCGAGAAGGCACAUUUU”, for which the “apparent Kd” value stood at 128 nM under setting [1] and 127 nM under setting [2].

With “GGGUGGCGUAGAGGAUAUAUGGUACAUGAGGAUCACCCAUGUGCAUAUGAUGUUCAUGUUUAUGUAUAGAAGGCUACGUCGCUA”, the “apparent Kd” value was found to be 40.6 nM under setting [3] and 42.8 nM under setting [4].

For the sequence “CGUAACUGCAUAGGAUAUUGAUACAUGAGGAUCACCCAUGUUUUUGGGAUUAGUAAUAUAUUAAGCAAGAAGGAUGGAGUUACG”, the “apparent Kd” value came out at 74.2 nM under setting [3] and 39.9 nM under setting [4].

As for “CGAGCUGCUGUGAGGAUAUACCUAUGGGUGCGUGGGUAGAAGGCACAUGAGGAUCACCCAUGUCCUGCAGCUCG”, the “apparent Kd” value was found to be 255 nM under setting [1] and 344 nM under setting [2].

In the case of “UCAACCAGCGCCGGUUAAACAUGAGGAUCACCCAUGUACUCCAGAAGGCCGCCCAAGAACGGAGUGGAGGAUAUGGAGGUUCUC”, the “apparent Kd” value is, setting by setting: under setting [3], 46.8 nM; under setting [4], 38.7 nM.

With “GUAUGAGCGAUAGGAUAUACUGAGAUUGAAUGGGUAGAAGGAUUUCUUGUGGGAAAGACAUGAGGAUCACCCAUGUCACGGACC”, the “apparent Kd” value runs as follows: under setting [3], 291 nM; under setting [4], 148 nM.

For “ACAUGAGGAUCACCCAUGUAAACAUAGGAUAUUGGUGAUCAGGCAUGUUAUACAGGAUAUGUCUGCGAGAAGGAUGCACGUUGC”, the “apparent Kd” value under setting [3] was found to be 583 nM and the “apparent Kd” value under setting [4] was found to be 465 nM.

As for “ACAUGUUUUACAGGAUAUGUUAUACAAUAAACAAUCAGUUAUUAUGAUUUUACAGAAGGGUAUACAUGAGGAUCACCCAUGUUA”, the “apparent Kd” value is, setting by setting: under setting [1], 23 nM; under setting [2], 19.1 nM.

Take “CCUUUGAAGAUCCUGGUUUUCGACAUGAGGAUCACCCAUGUGCAGGAUAUCGUGCCAGUGCUGUGCGAGAAGGGCAGUCUCUGC”: the “apparent Kd” value by setting is: under setting [1], 17.1 nM; under setting [2], 18.9 nM.

Take “AUCUUGUCAGGAUAUGACUACAUAAAAAAAAAAAAAUGUAGUCAGAAGGGACAUGAGGAUCACCCAUGUACUAA”: the “apparent Kd” value reads like this: under setting [1], 34.9 nM; under setting [2], 54.1 nM.

For “CGUAUGUCAGGAUAUGCGUAUGCCGCCCAGGACAGGCGGCAGCAGAAGGGACAUGAGGAUCACCCAUGUUCGGG”, the “apparent Kd” value under setting [1] was determined as 68.3 nM and the “apparent Kd” value under setting [2] amounted to 59.5 nM.

Consider “CAGACGUCAGGAUAUCUGAUGUCUAACUUCGGUUAGACAUCAGAGAAGGGACAUGAGGAUCACCCAUGUCUGAA”, for which the “apparent Kd” value turned out to be 25.4 nM under setting [1] and 23.6 nM under setting [2].

For the sequence “UUGGACGUCGAAGGAUAUGUAGGAUAUUCCUACAUGAGGAUCACCCAUGUUGACAUGGAAGAAGGACAGAAGGACGAUGUCCAU”, the “apparent Kd” value worked out at 479 nM under setting [3] and 6.78 nM under setting [4].

“AUAUGGAAUACAGGAUAUGUAAGUUUUAAGUGUAUUGGUUAUUACUUUACAACAGAAGGGUAUUACAUGAGGAUCACCCAUGUA”: the “apparent Kd” value reads like this: under setting [3], 13.2 nM; under setting [4], 10.7 nM.

“AUAUCUCUAUAAGUUCCAAUACGAACAUGAGGAUCACCCAUGUAGGAUAUGCUAGAAGUAGAGUUGCAGAAGGACAAGUACCUU”: the “apparent Kd” value reads like this: under setting [1], 7.48 nM; under setting [2], 6.75 nM.

In the case of “UCUUAUUGCAAGGAUAUGCAAAUUAUUAUUAAAGCAGAAGGUGCAACAUGAGGAUCACCCAUGUUUCCGGGAAA”, the “apparent Kd” value is 25.2 nM under setting [1] and 104 nM under setting [2].

Regarding “GUAGCUUUCCGAGGAUAUUCAGGGCGUGGAUAUACAUGAGGAUCACCCAUGUGGCGGAAGCCUAGGGAGAAGGCGGGCUGCUUC”, the “apparent Kd” value by setting is: under setting [3], 47.7 nM; under setting [4], 19 nM.

In the case of “UUAUUGGUAGUGAGGAUAUCGGUUUGAUAGAUAUUCGAGAAGGCACAUGAGGAUCACCCAUGUAAGAUUGGGAA”, the “apparent Kd” value is, setting by setting: under setting [1], 201 nM; under setting [2], 196 nM.

Take “CCUAUGUAAGGAUAUAGCCACAUUACGAAUAAGUAGUGUGGCUAGAAGGUACAUGAGGAUCACCCAUGUAUGGG”: the “apparent Kd” value is, setting by setting: under setting [1], 195 nM; under setting [2], 40.6 nM.

In the case of “UUUGCAUUCCGAGGAUAUUCUUUUAUUGUCUUCACAUGAGGAUCACCCAUGUGGCGCUUGCGCCGGGAGAAGGCGGUUUGCUUU”, the “apparent Kd” value stood at 23.9 nM under setting [3] and 24.5 nM under setting [4].

Turning to “ACUCUACAUGAGGAUCACCCAUGUUGAGCCCAUCAAGGAUAUGGGUCUUAAUCGCGGGUGCCAGAAGGUGAUGGUU”, the “apparent Kd” value under setting [3] was determined as 91 nM and the “apparent Kd” value under setting [4] came out at 109 nM.

As for “CAAGGGCAUGAGAAGGCAUAAUUUAUAAUACCACAUGUUUACAUGAGGAUCACCCAUGUUACCUAUGAGGAUAUCAUGCCUACA”, the “apparent Kd” value under setting [1] stood at 14.3 nM and the “apparent Kd” value under setting [2] is 13.1 nM.

As to “CAAUCACCCUCAUGUACCUGAGGACAUGAGGAUCACCCAUGUAAGGAUAUAGCCAUUAAAUCUAACUAGAAGGUAUAAAUAACC”, the “apparent Kd” value by setting is: under setting [1], 1010 nM; under setting [2], 523 nM.

In the case of “GUACUGCCCACAGAUAACUUAGCCAGAAGGGUCUACAUGAGGAUCACCCAUGUGGUCCAAAGUGGACAGGAUAUGGAAACGGUU”, the “apparent Kd” value is, setting by setting: under setting [1], 68.4 nM; under setting [2], 40.9 nM.

With “GUGAACCGUAGGUCGCUGGCUGCACAGGAUAUGAAGGCGUACAUGAGGAUCACCCAUGUUCCCUAUCAGAAGGGUGACAGGAAA”, the “apparent Kd” value runs as follows: under setting [3], 14.8 nM; under setting [4], 8.85 nM.

Turning to “UACAUUUAACAGAAGGCGUUUAUAUUUAACUUACGAGGAUAUGUAUAACAUGAGGAUCACCCAUGUAACUUGGAUAGAAUAUCU”, the “apparent Kd” value under setting [3] is 9.46 nM and the “apparent Kd” value under setting [4] is 8.32 nM.

On to “GGAGAGUUCACAGGAUAUCAUGGGUAGUUAUUUUGAGAAGGGUGAACAAGGAACAUGAGGAUCACCCAUGUAUCCUGGGAGGGC”, for which the “apparent Kd” value is 24.4 nM under setting [3] and 36.8 nM under setting [4].

Turning to “AACAAUCACAUAGGAUAUAGAAUAUUAUAUUUUUACAUGAGGAUCACCCAUGUUUUAUUGGGAUUCUAGAAGGAUGAGUAAUAA”, the “apparent Kd” value under setting [3] was 162 nM and the “apparent Kd” value under setting [4] is 90.8 nM.

Take “UUUGAGUUCCGAGACCGCGGGUUCACAGAAGGCAUUAUUACAUGAGGAUCACCCAUGUGGGUACAUGAGGAUAUGUGAUAUGCG”: the “apparent Kd” value under setting [3] is 20.5 nM and the “apparent Kd” value under setting [4] is 6.99 nM.

In the case of “GCAUGCAAGUAGAAGGGCAGAUAUUUUGAUACUGCAGGAUAUGCAGAAUCAUAUCCACAUGAUAACAUGAGGAUCACCCAUGUA”, the “apparent Kd” value runs as follows: under setting [1], 33.7 nM; under setting [2], 26.1 nM.

Regarding “UUGGAUAUCACAGGAUAUGCUAAGGAUACCUUAGCAGAAGGGUGAUCCAUCCUAUGGCUGUACAUGAGGAUCACCCAUGUGUCA”, the “apparent Kd” value under setting [3] is 246 nM and the “apparent Kd” value under setting [4] stood at 73.6 nM.

For “AGUUGUAAUACAGGAUAUAUAUUAUUUUUAUUUAUAGAAGGGUAAUCACAUGAGGAUCACCCAUGUAUAUACGAGGAAGAAGAG”, the “apparent Kd” value is, setting by setting: under setting [3], 291 nM; under setting [4], 329 nM.

Take “GUAGCAAUCGGAGGAUAUUCAUGAAACAUGAGGAUCACCCAUGUUAAUAUGGGAGAAGGCCGAUUGCUACAAGAGCGAAAGCUC”: the “apparent Kd” value by setting is: under setting [3], 8.58 nM; under setting [4], 5.76 nM.

For the sequence “AUUUAUUUUGUGAGGAUAUGCAGGAUCUAGCUCCAGUAGAAGGCACAUGAGGAUCACCCAUGUGGGUCCGAGAC”, the “apparent Kd” value is, setting by setting: under setting [1], 22.9 nM; under setting [2], 111 nM.

On to “UAGUGCAUUAGAGGAUAUUCUUACGACACGAGUAAGACAUGAGGAUCACCCAUGUUGUGGCAUGGGAAGAAGGCUGAUGUGCUA”, for which the “apparent Kd” value is, setting by setting: under setting [3], 60 nM; under setting [4], 14.5 nM.

With “UGUUUUCAUGUAGGAUAUGCUUGUCGUAGAUACGCAGAAGGACAUGAGGAUCACCCAUGUUAAUGCUACAGAUUUUAGUUUCUU”, the “apparent Kd” value was 19.5 nM under setting [1] and 102 nM under setting [2].

Take “GCCUUACCGGUCAGGAUAUACACUCGUCACUCCUUGUAGAAGGGACAUGAGGAUCACCCAUGUACAUUACAUUC”: the “apparent Kd” value amounted to 38.6 nM under setting [1] and 38 nM under setting [2].

In the case of “AUGACUUAUGUAGGAUAUGCAUAGAGUUGCUAUGCAGAAGGACAUGAGGAUCACCCAUGUAUGUAUACCUUACAAAACUAGCAU”, the “apparent Kd” value under setting [1] came to 9.07 nM and the “apparent Kd” value under setting [2] came to 54 nM.

In the case of “GGGCCGGUGGAGAAGGAGCUUACGAAACGUAGGCUAGGAUAUCCACAUGAGGAUCACCCAUGUGGGAAUAUCUGAUUUUCGCAG”, the “apparent Kd” value by setting is: under setting [1], 4 nM; under setting [2], 5.26 nM.

As for “GAAGGAUGAGCGUAGGAUAUAGGAGGAGUGACAUGAGGAUCACCCAUGUGGUAGGAGGGAGGGUACUAGAAGGACGAGGAAGAGG”, the “apparent Kd” value by setting is: under setting [3], 63.5 nM; under setting [4], 52.2 nM.

As to “AAUAUAAGAGCUGGUAAUCUCAAAACAUGAGGAUCACCCAUGUAGGAUAUCAGCACGAUAAGUGCUGAGAAGGACAUCCAGCUC”, the “apparent Kd” value runs as follows: under setting [1], 14.3 nM; under setting [2], 16.7 nM.

With “AAGAUGCGGGUAGGAUAUGGAGAGAAAGAAAGACCAGAAGGACUGGUCACACAACAUGAGGAUCACCCAUGUGUGUGUUGCGAA”, the “apparent Kd” value is, setting by setting: under setting [1], 11.8 nM; under setting [2], 8.91 nM.

For “AAUAUACAUGAGGAUCACCCAUGUUAGGUGGGACUAGGAUAUCAGAGUACAUUAUGAACAUGAGAAGGAGUCUCAG”, the “apparent Kd” value is, setting by setting: under setting [3], 66.2 nM; under setting [4], 24.2 nM.

As for “AGUGCGUAUGUGAGGAUAUGCUGGUCCUUGGAUCAGCAGAAGGCACAUGAGGAUCACCCAUGUGGUGUCGUACA”, the “apparent Kd” value was determined as 342 nM under setting [1] and 24.9 nM under setting [2].

With “GUCUUCCUAGGAUAUACAUGAGGAUCACCCAUGUACAGUUUCGUCAAAGGAUAAUCGCGUAGAAGGAGGUGGAU”, the “apparent Kd” value runs as follows: under setting [1], 16.5 nM; under setting [2], 23.6 nM.

Regarding “CGGUAAACCACAGGAUAUGGCUAGCAUAGCUAGCCAGAAGGGUGGUCGAAACCAUGUAAAUACAUGAGGAUCACCCAUGUAUCC”, the “apparent Kd” value by setting is: under setting [3], 501 nM; under setting [4], 52.6 nM.

The term apparent Kd denotes a dissociation constant that holds for the conditions of the assay.
